Reference: ChEMBL document CHEMBL3769305, “Glucose-functionalized amino-OPEs as biocompatible photosensitizers in PDT” (Eur J Med Chem, 2016)
Active and inactive are the calls of the source. The rule behind the calls is not given here.

What was measured:
HaCaT [1] = experiment: Phototoxicity against human HaCaT cells assessed as cell lethality at 3 to 250 uM incubated for 6 hrs followed by UV irradiation at 0.5 J/cm'2 measured after 24 hrs by MTT assay; format: cell-based
Method in brief: (§1)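 Cultures at 60–70% confluence were loaded with the photosensitizer for 6 h in medium with 1% FBS and <0.5% DMSO. Medium was then replaced and cells were irradiated with UVA (300–400 nm, 15.9 W/m² at 10 cm), then washed and kept in complete medium for 24 h. Survival was read by MTT (50 µg/mL, 4 h, 542 nm) as % of untreated control OD.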

HeLa [2] = experiment: Induction of cell morphological changes in human HeLa cells assessed as cellular stretching at 3 to 5 uM after 24 hrs by Hoechst 33258 staining-based phase contrast microscopy in presence of UVA light; format: functional
[3] = Induction of microtubule disruption in human HaCaT cells assessed as appearance of apoptotic morphology at LD50 after 24 hrs by immunofluorescence assay in presence of UVA light; format: cell-based
HEp-2 [4] = experiment: Increase in mitotic nuclei level in human Hep2 cells at LD50 after 24 hrs by Hoechst 33258 staining-based fluorescence microscopy in presence of UVA light; format: functional, cell-based
[5] = Induction of microtubule disruption in human HaCaT cells at LD50 after 24 hrs by immunofluorescence assay in presence of UVA light; format: cell-based
HaCaT [6] = experiment: Induction of morphological changes in human HaCaT cells assessed as nuclear retraction at LD50 after 24 hrs by Hoechst 33258 staining-based fluorescence microscopy in presence of UVA light; format: cell-based
HEp-2 [7] = experiment: Induction of necrosis in human Hep2 cells at LD50 after 24 hrs by acridine orange/ethidium bromide staining-based assay in presence of 0.25 to 0.5 J/cm'2 UVA light; format: functional, cell-based
Method in brief: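 Cells (HaCaT, HeLa in DMEM; HEp-2 in RPMI; 10% FBS) at 60–70% confluence were incubated 6 h with 3·10^-6 M photosensitizer (DMSO stock diluted in medium with 1% FBS, final DMSO <0.5%). Medium was replaced and cells were given 0.25 J/cm² UVA (300–400 nm). 24 h later, cells were stained live with 50 µg/ml AO plus 50 µg/ml EtBr in PBS. Within 15 min, 200 cells per condition were scored as living, rounded, apoptotic or necrotic.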

HeLa [8] = experiment: Induction of cell morphological changes in human HeLa cells assessed as cytoplasmic retraction at 3 to 5 uM after 24 hrs by Hoechst 33258 staining-based phase contrast microscopy in presence of UVA light; format: functional
HaCaT [9] = experiment: Induction of cell morphological changes in human HaCaT cells assessed as cell elongation at 3 to 5 uM after 24 hrs by Hoechst 33258 staining-based phase contrast microscopy in presence of UVA light
HEp-2 [10] = experiment: Induction of cell morphological changes in human Hep2 cells assessed as cytoplasmic retraction at 3 to 5 uM after 24 hrs by Hoechst 33258 staining-based phase contrast microscopy in presence of UVA light; format: functional
HeLa [11] = experiment: Drug uptake in human HeLa cells at 1 uM after 6 hrs by fluorescence microscopy; format: ADME, cell-based
Method in brief: (§2)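 Cells on glass coverslips at 60–70% confluence were exposed to 1×10^-6 M compound in medium with 1% FBS (DMSO <0.5%) for 6 h at 37 °C. After two PBS washes they were imaged live under UV excitation (365 nm), with blue excitation (460–490 nm) also used. Untreated cells served as autofluorescence controls.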

HeLa [12] = experiment: Induction of microtubule disruption in human HeLa cells assessed as increase in mitotic index at LD50 after 24 hrs by immunofluorescence assay in presence of UVA light; format: cell-based
[13] = Phototoxicity against human Hep2 cells assessed as cell lethality at 3 to 250 uM incubated for 6 hrs followed by UV irradiation at 2 J/cm'2 measured after 24 hrs by MTT assay; format: functional, HEp-2; method in brief: as §1
[14] = Dark toxicity against human HeLa cells assessed as cell survival at 10 uM incubated for 6 hrs measured after 24 hrs by MTT assay; format: cell-based; conditions: read-out: Survival
Method in brief: (§3)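 Cells (HaCaT and HeLa in DMEM, HEp-2 in RPMI, each with 10% FBS, at 37 °C and 5% CO2) were treated at 60–70% confluence. The compound was added from a 10^-3 M DMSO stock in medium with 1% FBS (final DMSO <0.5%) at 3·10^-6 to 2.5·10^-5 M and kept in the dark (6 h per table footnote, 18 h per methods). After 24 h, MTT at 50 µg/mL for 4 h, read at 542 nm as % of control OD.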

HEp-2 [15] = experiment: Induction of morphological changes in human Hep2 cells assessed as nuclear retraction at LD50 after 24 hrs by Hoechst 33258 staining-based fluorescence microscopy in presence of UVA light; format: functional, cell-based
[16] = Dark toxicity against human HaCaT cells assessed as cell survival at 10 uM incubated for 6 hrs measured after 24 hrs by MTT assay; format: cell-based; conditions: read-out: Survival; method in brief: as §3
[17] = Phototoxicity against human Hep2 cells assessed as cell lethality at 3 to 250 uM incubated for 6 hrs followed by UV irradiation at 0.5 J/cm'2 measured after 24 hrs by MTT assay; format: functional, HEp-2; method in brief: as §1
[18] = Dark toxicity against human Hep2 cells assessed as cell survival at 3 uM incubated for 6 hrs measured after 24 hrs by MTT assay; format: cell-based, HEp-2; conditions: read-out: Survival; method in brief: as §3
HeLa [19] = experiment: Induction of apoptosis in human HeLa cells at LD50 after 24 hrs by acridine orange/ethidium bromide staining-based assay in presence of 0.25 to 0.5 J/cm'2 UVA light; format: functional, cell-based
HEp-2 [20] = experiment: Induction of cell morphological changes in human Hep2 cells assessed as appearance of rounded cells at 3 to 5 uM after 24 hrs by Hoechst 33258 staining-based phase contrast microscopy in presence of UVA light; format: functional
[21] = Dark toxicity against human Hep2 cells assessed as cell survival at 10 uM incubated for 6 hrs measured after 24 hrs by MTT assay; format: cell-based, HEp-2; conditions: read-out: Survival; method in brief: as §3
HeLa [22] = experiment: Induction of cell morphological changes in human HeLa cells assessed as appearance of rounded cells at 3 to 5 uM after 24 hrs by Hoechst 33258 staining-based phase contrast microscopy in presence of UVA light; format: functional
HeLa [23] = experiment: Induction of cell morphological changes in human HeLa cells assessed as cell detachment from substrate at 3 to 5 uM after 24 hrs by Hoechst 33258 staining-based phase contrast microscopy in presence of UVA light; format: functional
[24] = Dark toxicity against human Hep2 cells assessed as cell survival at 5 uM incubated for 6 hrs measured after 24 hrs by MTT assay; format: cell-based, HEp-2; conditions: read-out: Survival; method in brief: as §3
[25] = Drug uptake in human Hep2 cells at 1 uM after 6 hrs by fluorescence microscopy; format: ADME, cell-based; conditions: hep-2, 6 h; method in brief: as §2
HEp-2 [26] = experiment: Induction of necrotic morphological changes in human Hep2 cells at LD50 after 24 hrs by Hoechst 33258 staining-based fluorescence microscopy in presence of UVA light; format: functional, cell-based
HeLa [27] = experiment: Induction of necrosis in human HeLa cells at LD50 after 24 hrs by acridine orange/ethidium bromide staining-based assay in presence of 0.25 to 0.5 J/cm'2 UVA light; format: functional, cell-based
[28] = Induction of singlet-oxygen generation at 5 x 10^-5 M irradiated at 380 nm by uric acid degradation assay; format: physicochemical; conditions: 0.38 µM

Structure (SMILES) | mortality (HaCaT [1]) [%] | Activity (HeLa [2]) | Activity [3] | Activity (HEp-2 [4]) | Activity [5] | Activity (HaCaT [6]) | Activity (HEp-2 [7]) | Activity (HeLa [8]) | Activity (HaCaT [9]) | Activity (HEp-2 [10]) | Drug uptake (HeLa [11]) | Activity (HeLa [12]) | mortality [13] [%] | viability at 6 h, 10 µM [14] [%] | Activity (HEp-2 [15]) | viability at 6 h, 10 µM [16] [%] | mortality [17] [%] | viability at 6 h, 3 µM [18] [%] | Activity (HeLa [19]) | Activity (HEp-2 [20]) | also measured
COc1cc(C#Cc2ccc(C#CCO[C@@H]3O[C@H](CO)[C@@H](O)[C@H](O)[C@H]3O)cc2N(C)C)c(OC)cc1C#Cc1ccc(C#CCO[C@@H]2O[C@H](CO)[C@@H](O)[C@H](O)[C@H]2O)cc1N(C)C | > 50 | Active | Toxic | Active | Toxic | Toxic | Active | Active | Toxic | Active | Active | Active | >50 | 76.9 | Active | 70.2 | >50 | 97.7 | Active | Active | viability at 6 h, 10 µM [21]: 80.1%; Activity (HeLa [22]): Active; Activity (HeLa [23]): Active; viability at 6 h, 5 µM [24]: 95.7%; Drug uptake [25]: Active; Activity (HEp-2 [26]): Active; Activity (HeLa [27]): Active
COc1cc(C#Cc2ccc(C#Cc3cc(OC)c(C#CCO[C@@H]4O[C@H](CO)[C@@H](O)[C@H](O)[C@H]4O)cc3OC)c(N(C)C)c2)c(OC)cc1C#CCO[C@@H]1O[C@H](CO)[C@@H](O)[C@H](O)[C@H]1O | > 50 | Active | Toxic | Active | Toxic | Toxic | Active | Active | Toxic | Active | Active | Active | >50 | 82.2 | Active | 71.5 | >50 | 97.2 | Active | Active | Activity [28]: Active; viability at 6 h, 10 µM [21]: 85.6%; Activity (HeLa [22]): Active; Activity (HeLa [23]): Active; viability at 6 h, 5 µM [24]: 96.3%; Drug uptake [25]: Active; Activity (HEp-2 [26]): Active; Activity (HeLa [27]): Active
